Shown is part of a subset that was picked to be rich in hits.
Insulin prom act = TRM-6 insulin promoter activation. TRM-6 cells (human fetal islet line), insulin promoter eGFP reporter, imaging; plate-scaled: unstimulated 0, stimulated control 100. activation, % at 2 µM. hit rate 0.81% among 130,000. AID 1296;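 active means activation at 2 µM above a set limit, confirmed on inspection of the cell images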;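 further: share of cells whose green reporter signal exceeds an intensity cutoff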
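Material: TRM-6 insulin promoter–eGFP reporter cells. Buffer or medium: Low-glucose (5.5 mM) medium with tamoxifen. Probe or stimulus: tamoxifen at 0.75 µM added at seeding for reporter induction. Times: tamoxifen pre-incubation 15 h overnight, then compound exposure 48 h at 37 °C. Detection: high-content imaging of fixed cells with Hoechst nuclear stain.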
Large screens that a line does not name were inactive.

CCOC(=O)C1CN(S(=O)(=O)c2ccc(C)cc2)CCN1S(=O)(=O)c1ccc(C)cc1 (centres undefined)	none
CCc1ccc(C(C(=O)NC(C)(C)CC)N(Cc2ccco2)C(=O)Cn2nnc3ccccc32)cc1 (centres undefined)	none
Cc1cc(C)c(NC(=S)N(CCCN2CCN(C)CC2)Cc2cccs2)c(C)c1	none
CCN(CCO)Cc1csc2ccc(C(C)(C)C)cc12	none
Cc1cc(NC(=O)/C=C/c2ccc(F)cc2)n(-c2nc3ccccc3[nH]2)n1	none
Cc1nc2cc(C(=O)N3CCc4ccccc43)ccc2n1-c1ccc(F)c(F)c1	none
CCn1c(SCC(=O)N/N=C(\C)c2ccncc2)nnc1-c1ccccc1	none
CCOc1cc(NC(=O)c2cccs2)c(OCC)cc1NC(=O)c1ccco1	none
O=C(CSc1nnc(-c2ccco2)n1CC1CCCO1)NC1CCCC1 (centres undefined)	none
Cc1sc(N)c(C(=O)c2ccccc2)c1C	none
Cc1ccc(C(=O)CC(=O)c2cccc(F)c2)c(O)c1	none
Cc1nc2c(C(=O)NCCC(C)C)c[nH]n2c(=O)c1Cc1ccccc1F	none
O=C(c1ccc(S(=O)(=O)Cc2ccccc2F)c([N+](=O)[O-])c1)N1CCCC1	none
O=C1c2ccccc2-c2onc3ccc(Oc4ccccc4)c1c23	Insulin prom act 400
O=C(CN1CC(c2ccccc2)CC1=O)N/N=C/c1cc(Br)ccc1O (centres undefined)	none
COC(=O)c1ccc(-n2nnnc2SC)cc1	none
O=C(NN1CCOCC1)C12CC3CC(CC(C3)C1)C2	none
O=C(c1ccccc1)c1ccc(CN2C(=O)c3ccccc3C2=O)o1	none
CCOC(=O)c1sc(NC(=O)COC(=O)CNC(=O)C2CCCCC2)c(C(=O)OCC)c1C	none
COCCn1c(C)cc(C(=O)CSc2nc3ccccc3s2)c1C	none
Cn1cccc1/C=N/NC(=O)c1ccn[nH]1	none
COc1ccc(CCn2nnc(-c3ccc(NC(C)=O)c(Cl)c3)n2)cc1	none
CC[n+]1c(C=C2C=C(C)OC(C)=C2)sc2ccccc21	Insulin prom act 809
COc1cccc(C2Nc3ccccc3C(=O)N2O)c1O (centres undefined)	none
Cc1ccc(S(=O)(=O)N2CCCC2C(=O)OCc2ccco2)cc1 (centres undefined)	Insulin prom act 578.6
CNC(=S)/N=C/NOCc1ccc(Cl)cc1Cl	none
CCc1ccc(NC(=O)Cc2ccc(OC)cc2)cc1	none
CCN(CC)S(=O)(=O)c1ccc(F)cc1	none
N#CCC(=O)Nc1ncc(Cc2ccccc2Cl)s1	none
COc1ccc(S(=O)(=O)N(C)CC(=O)N2CCOCC2)cc1Cl	Insulin prom act 462.5
CCCC(=O)Nc1ccc(C(=O)N2CCCC2)cc1	none
COc1cccc(NC(=S)N(CCCN2CCOCC2)C(C)c2cc3cccc(OC)c3o2)c1 (centres undefined)	Insulin prom act 259
O=C(CN1C(=O)C2CC=CCC2C1=O)NC1CCCc2ccccc21 (centres undefined)	Insulin prom act 83
CN(CC(=O)N1CCCC1)S(=O)(=O)c1ccc(Cl)cc1	none
CC(C)c1ccc(/C=N/NC(=O)c2cccc(Cl)c2)cc1	Insulin prom act 517
CCOc1ccc(S(=O)(=O)NCc2ccc(OC)cc2)c2cccnc12	none
CO/N=C/C(C#N)=C/c1cc(C(=O)c2ccccc2)cn1C	none
Cc1cc(NC(=O)/C=C/c2cccc(Cl)c2)n(-c2nc3ccccc3[nH]2)n1	Insulin prom act 300
COc1ccc(CC(=O)Nc2cccc(-c3ccc4nnc(C)n4n3)c2)cc1	none
CCOc1cc(N2CCOCC2)c(OCC)cc1NC(=O)c1ccc(OCc2c(C)noc2C)c(OC)c1	none
C/C(Cc1ccccc1)=N\NC(=O)CNC(=O)c1ccc(C(C)(C)C)cc1	none
COc1cc(/C=C/C(=O)N2CCN(c3n[nH]c(=O)[nH]c3=O)CC2)cc(OC)c1OC	none
O=C1C2C3C=CC(C2C(=O)N1C1CCCCC1)C1C2C(=O)N(C4CCCCC4)C(=O)C2C31 (centres undefined)	none
CC(C)CNC(=O)CN(C)S(=O)(=O)c1ccc(F)cc1	none
CCCCNC(=O)COc1ccccc1[N+](=O)[O-]	none
O=C(Nc1ccccc1)c1ccc2c(c1)OCCO2	none
CCCC(=O)Nc1ccc(N2CCN(C(=O)c3ccccc3C)CC2)cc1	Insulin prom act 444

High-throughput results from PubChem.
